Assay outcomes as filed in PubChem.
Sampled rows, rich in hits. Any-hit rate of the full collection: about 9.6%.
PMI activator – activators of human PMI, primary screen, biochemical, fluorescence intensity, near-Km mannose 6-phosphate; AID 1214, 2008; hit rate 0.005% among 190,000; Mannose-6-phosphate isomerase (Homo sapiens), P34949; activation factor at 20 µM; purified human PMI, coupled resazurin fluorescence, 20 min; active compounds read high; 1 = vehicle control, 0 substrate-free wells;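 active = activation factor of 2 or more at 20 µM, relative to plate controls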
Target sequence (P34949 whole entry, looked up): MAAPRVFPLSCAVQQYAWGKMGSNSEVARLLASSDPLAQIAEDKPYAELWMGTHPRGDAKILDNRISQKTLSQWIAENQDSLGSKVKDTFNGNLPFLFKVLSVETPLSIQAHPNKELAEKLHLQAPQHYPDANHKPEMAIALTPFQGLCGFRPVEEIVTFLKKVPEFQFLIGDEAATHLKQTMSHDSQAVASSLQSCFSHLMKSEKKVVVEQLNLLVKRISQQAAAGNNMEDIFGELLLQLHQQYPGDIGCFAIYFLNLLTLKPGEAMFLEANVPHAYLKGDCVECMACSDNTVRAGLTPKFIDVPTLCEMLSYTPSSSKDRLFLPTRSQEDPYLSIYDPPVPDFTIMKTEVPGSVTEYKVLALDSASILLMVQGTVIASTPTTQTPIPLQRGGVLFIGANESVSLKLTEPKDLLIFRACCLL
HCT116 bCat-KO – primary screen for growth suppressors in beta-catenin knockout HCT116 cells (colon tumor, human); HCT116 beta-catenin knockout viability, CellTiter-Glo, 60 h; active compounds read low; viability, % at 10 µM; hit rate 1.5% among 140,000; AID 818, 2007;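 active = viability at or under a set limit, the compound median less 4 SD, cut at about 6% in these data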;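 also: 0% = Hyamine 1622 control at 20 µM and 100% = untreated cell control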
PTEN del growth – growth suppression of PTEN-null HCT116, primary screen, cell-based, CellTiter-Glo; HCT116 PTEN-null viability, 60 h; active compounds read low; viability, % at 10 µM; hit rate 1.2% among 140,000; AID 827, 2007;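 active = viability at or below a set limit, 4 SD under the median of all tested compounds, cut at about 3.7% in these data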;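 also: PTEN knockout HCT116 line with beta catenin targeted HCT116 as companion control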
Lmaj promast – Leishmania major promastigote growth inhibition, primary screen. inhibition, % at 10 µM. hit rate 9% among 200,000. AID 1063, 2008. Leishmania major promastigotes, resazurin fluorescence viability; in the data active = inhibition above about 50%;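 also: promastigotes grown with compound for 44 hours at 28 °C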
PMI act hi M6P – human PMI activators, high substrate, primary screen, biochemical, fluorescence intensity, near-saturating mannose 6-phosphate. Mannose-6-phosphate isomerase (Homo sapiens), P34949. coupled PMI enzyme assay, resazurin fluorescence, 20 min; active compounds read high; 1 = untreated enzyme, 0 = substrate-free blank. activation factor at 20 µM. hit rate 0.34% among 190,000;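 active = activation factor of 2 or more at 20 µM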
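Test system: human PMI in coupled enzyme assay; Input: PMI at 15 ng/mL final; Medium: HEPES buffer, pH 7.4; Schedule: 20 min incubation at room temperature; Technique: resorufin fluorescence at Ex 544/Em 590 nm; Compound: 20 µM single dose; Probe or stimulus: Near-saturating mannose-6-phosphate, 1.0 mM.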
* = called active by the depositor; . = no result given.

SMILES | PMI activator | HCT116 bCat-KO | PTEN del growth | Lmaj promast | PMI act hi M6P
CC1=Nc2ccccc2N=C(NC(=O)c2ccccc2)C1c1ccccc1 (stereo unspecified) | 0.8 | . | . | 54.4* | 0.8
CCOC(=O)N1CCN(C(=S)NC(=O)c2cncc(Br)c2)CC1 | 0.9 | 100.8 | 99.9 | -3.4 | 0.9
CCN(CC(=O)Nc1ccc2c(c1)OCCO2)Cc1cc(=O)oc2c(C)c(C)ccc12 | 1.3 | 88.2 | 93.1 | 80.9* | 1.3
CCOC(=O)C1CCCN(C/C=C/c2ccccc2[N+](=O)[O-])C1 (stereo unspecified) | 0.9 | 100.6 | 86.8 | 84.9* | 1
Cc1ccsc1C(=O)N1CCC(N2CCC(C(=O)NCC3CCCO3)CC2)CC1 (stereo unspecified) | 1 | . | . | -1.7 | 0.9
CCOc1cc(CNCc2cccs2)cc(Br)c1OCC | 1 | 73.2 | 78.0 | 7.1 | 1.1
O=C(C[n+]1ccn(CCCNP2(=O)C=C(c3ccccc3)OC(c3ccccc3)=C2)c1)c1cccs1 | 1.2 | . | . | -1.6 | 1.1
O=C(NCCN1CCOCC1)c1cc(Sc2ccccc2Cl)nc2ccccc12 | 1 | 90.9 | 91.1 | 2.5 | 1.1
COc1cc(CNCC(O)c2ccccc2)ccc1OCc1ccc(Cl)nc1 (stereo unspecified) | 0.9 | 85.9 | 88.3 | 100.2* | 0.9
Cc1nnc(SCC(=O)O)s1 | 1 | . | . | -7.9 | 1
Cc1cccc(N2CCN(C(=O)Cn3sc4nc(C)cc(C)c4c3=O)CC2C)c1 (stereo unspecified) | 0.9 | 1.6* | 1.4* | -14.4 | 1
COc1ccc(C(C(=O)NC2CCCCC2)N(C(=O)CCCC(=O)Nc2ccccn2)c2ccc3c(c2)OCCO3)cc1 (stereo unspecified) | 0.9 | 39.5 | 36.5 | -7.4 | 0.9
CC(=O)c1cccc(NC(=O)c2ccco2)c1 | 1 | 105.2 | 107.8 | 14.8 | 1
N#C/C(=C\c1cn(Cc2ccccc2C#N)c2ccccc12)C(=O)NCc1cccs1 | 1.1 | 77.2 | 72.9 | -5.0 | 1.1
O=C(O)CNC(=S)NCc1ccccc1 | 0.9 | . | . | -12.3 | 1
CCc1ccc(C(=O)OCC(=O)c2c(N)n(CC(C)C)c(=O)n(C)c2=O)cc1 | 1.1 | . | . | -3.5 | 1.1
CCOC(=O)C1CCN(Cc2cnc(Oc3ccc(N)cc3)s2)CC1 | 0.9 | 72.7 | 69.9 | 84.4* | 0.9
O=C(NCc1ccco1)C(=O)c1cn(CC(=O)N2CCCCC2)c2ccccc12 | 1.1 | . | . | -3.7 | 0.9
CCc1ccc(-c2nc(CN3CCC(C(=O)NCc4ccc(F)cc4)CC3)c(C)o2)cc1 | 1 | 42.8 | 50.8 | 0.9 | 1
Nc1nc(SCC(=O)Nc2ncc(C(F)(F)F)cc2Cl)n[nH]1 | 1.1 | . | . | -6.6 | 1
CCc1ccc(CN(C)C(=O)CCc2nc3ccccc3n(-c3ccc(OC)cc3)c2=O)cc1 | 0.9 | . | . | 49.4 | 0.9
CC1CCCC/C1=N\Nc1ccc(S(N)(=O)=O)cc1[N+](=O)[O-] (stereo unspecified) | 0.9 | 84.3 | 77.9 | 7.9 | 0.9
Cc1sc(NC(=O)c2ccco2)nc1-c1ccc2c(c1)CC(C)N2C(=O)C1CC1 (stereo unspecified) | 1.1 | 22.7 | 16.8 | 86.1* | 1.1
O=C(CCCc1nc2ccccc2s1)NCc1ccc(F)cc1 | 1 | 90.9 | 92.8 | 0.1 | 1
Cc1ccc(-c2cc(C(=O)NCc3ccc4c(c3)OCO4)[nH]n2)c(O)c1C | 0.9 | 73.0 | 65.6 | 54.4* | 1
SMILES | PMI activator | HCT116 bCat-KO | PTEN del growth | Lmaj promast | PMI act hi M6P
Cc1ccc(OCC(=O)NCC(=O)Nc2ccc(F)cc2)c([N+](=O)[O-])n1 | 0.9 | 93.5 | 96.2 | 50.2* | 0.9
Cc1cccc(NC(=S)NC(C)CCc2ccccc2)c1 (stereo unspecified) | 1 | 54.0 | 51.6 | 78.1* | 0.9
Oc1cccc(NC(=S)Nc2ccc(SC(F)F)cc2)c1 | 0.8 | 95.7 | 90.8 | 61.5* | 0.8
COc1cc(OC)cc(-c2cc3nc(C)c(CCC(=O)NC(C)CCc4ccco4)c(C)n3n2)c1 (stereo unspecified) | 0.7 | 52.3 | 51.1 | 100.2* | 0.8
Cc1ccccc1N1CCN(C(=O)c2ccccc2NC(=O)C2CC=CCC2C(=O)O)CC1 (stereo unspecified) | 1 | 102.0 | 104.8 | -10.2 | 1.1
N#Cc1c(NC(=O)CSc2nc3ccccc3s2)sc2c1CCCC2 | 0.9 | 91.4 | 97.2 | 49.1 | 1
CCN1C/C(=C/c2ccc(N3CCOCC3)cc2)C(=O)/C(=C/c2ccc(N3CCOCC3)cc2)C1 | 0.9 | 2.2* | 1.9* | 100.1* | 1
O=C(CSc1nnc(-c2ccco2)n1Cc1ccccc1)c1ccc(F)cc1 | 1 | 99.2 | 76.5 | 14.4 | 1
O=c1[nH]c2ccc(S(=O)(=O)NCc3ccccc3)cc2[nH]1 | 1 | . | . | -4.3 | 1
CC1=CC(C)(C)Nc2ccc(OS(=O)(=O)c3ccc(C)cc3)cc21 | 0.6 | 90.2 | 87.8 | 93.7* | 0.5
O=C(CN1CCCC1)Nc1ccc(-c2nc3cc(NC(=O)CN4CCCC4)ccc3o2)cc1 | 0.8 | 2.4* | 3.7* | 100.5* | 0.8
CCN(CC)c1ccc(CNc2nc3ccccc3n2CCN2CCCCC2)cc1 | 0.9 | . | . | 100.5* | 0.9
O=S(=O)(Cc1ccccc1)N1CCC(N2CCN(c3ccccc3)CC2)CC1 | 1 | 86.8 | 86.7 | 98.0* | 0.9
CC(c1ccccc1)N1CCN(C(=O)CCl)CC1 (stereo unspecified) | 1.2 | . | . | 76.3* | 1.1
CCCS(=O)(=O)c1c(S(=O)(=O)CCC)c2c3ccccc3ccn2c1C(N)=O | 1 | 115.8 | 99.8 | 15.2 | 1.1
CSc1ccccc1NC(=O)c1cc(-c2cccnc2)nc2ccc(Br)cc12 | 1 | . | . | 21.4 | 1
Clc1ccc(-c2nc3ccccn3c2CN2CCCCC2)cc1 | 1 | . | . | 76.8* | 1
COc1ccc(CCNC(=O)c2cccnc2SC)cc1 | 1 | . | . | -6.6 | 1
Cc1ccnc(N/N=C/c2ccccc2)n1 | 1 | 80.5 | 75.8 | -6.1 | 1
C#CCOCCOCCOCCNc1nc(N2CCN(C(=O)[C@H](CCCCN)n3cc([C@@H](N)CO)nn3)CC2)nc(N2CCN(C(=O)[C@H](Cc3cc4ccccc4[nH]3)n3cc([C@@H](N)CC(C)C)nn3)CC2)n1 | 1.2 | . | . | 0.4 | 1.2
COc1ccc(/C=C/C(=O)NC(=S)Nc2cc([N+](=O)[O-])ccc2O)cc1OC | 1 | . | . | -5.5 | 1
CCOc1cc(NC(=O)c2ccco2)c(OCC)cc1NC(=O)COc1ccccc1C | . | . | . | -4.9 | .
O=C(Nc1ccc(Cl)c([N+](=O)[O-])c1)C(NCCCO)c1ccccc1 (stereo unspecified) | 1 | 83.1 | 83.0 | -2.5 | 0.9
Cc1ccc(-c2nn3cnnc3c3ccccc23)cc1C | 1.1 | . | . | 15.1 | 1.1
Cc1ccc(Sc2ncnc3onc(C)c23)cc1 | 1 | 82.7 | 78.8 | 56.4* | 1
